# Source: ChEMBL document CHEMBL1158527, “Identification of novel allosteric nonpeptidergic inhibitors of the human cytomegalovirus-encoded chemokine receptor US28” (Bioorg Med Chem, 2010)
# Target: not listed separately
# Experiment: Activity at HCMV US28 receptor assessed as receptor-mediated inositol phosphate response
# Design: species or system Human betaherpesvirus 5
# Method in brief: (§1)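 Compounds were tested against ligand-independent (constitutive) US28-driven inositol phosphate production, measured as InsP accumulation. EC50 values (mean and interval) came from dose–response curves. Single-point data give percent inhibition of constitutive signaling at 10 µM compound. All runs were in triplicate and repeated at least three times.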
row,SMILES,EC50
1,c1ccc(CN2C3CCC2CC(OC2c4ccccc4CCc4ccccc42)C3)cc1 (stereo not drawn),8.8 µM
2,c1ccc(CCN2C3CCC2CC(OC2c4ccccc4CCc4ccccc42)C3)cc1 (stereo not drawn),4.3 µM
3,Clc1ccc(CC2Cc3ccccc3C2N2CCN(c3ccccc3)CC2)c(Cl)c1 (stereo not drawn),> 100 µM
4,CC(Cc1ccccc1)NCCC1c2ccccc2CCc2ccccc21 (stereo not drawn),5.2 µM
5,NC(CCc1ccc(Cl)c(Cl)c1)c1ccc(Cl)c(Cl)c1 (stereo not drawn),11.7 µM
6,NC1c2ccccc2CC1Cc1ccc(Cl)cc1Cl (stereo not drawn),11.1 µM
7,OC1(c2ccc(Cl)cc2)CCN(CCCN(Cc2ccccc2)c2ccccc2)CC1,3 µM
8,OC1(c2ccc(Cl)cc2)CCN(CCCN(Cc2ccc(Cl)cc2)c2ccccc2)CC1,5.5 µM
9,OC1(c2ccc(Cl)cc2)CCN(CCCC(c2ccc(F)cc2)c2ccc(F)cc2)CC1,5.2 µM
10,NCC1(c2ccc(Cl)cc2)CCN(CCCN2Cc3ccccc3CCc3ccccc32)CC1,7.6 µM
11,C1=Cc2ccccc2C(OC2CC3CCC(C2)N3C2CCCCC2)c2ccccc21 (stereo not drawn),5.8 µM
12,OC1(c2ccc(Cl)cc2)CCN(C2c3ccccc3CC2Cc2ccc(Cl)cc2Cl)CC1 (stereo not drawn),6 µM
13,N#CC(CCCN1CCC(O)(c2ccc(Cl)cc2)CC1)(c1ccccc1)c1ccccc1 [BERLEX COMPOUND],6.3 µM
14,CSc1ccc2c(c1)C(N1CCN(C)CC1)Cc1ccccc1S2 (stereo not drawn) [METITEPINE],7.6 µM
15,COc1ccc(CC2Cc3ccccc3C2N)cc1C (stereo not drawn),16.4 µM
16,OC1(c2ccc(Cl)cc2)CCN(CCOC(c2ccccc2)c2ccccc2)CC1,3.5 µM
17,CSc1ccc2c(c1)C(OCCN1CCC(O)(c3ccc(Cl)cc3)CC1)Cc1ccccc1S2 (stereo not drawn),7.1 µM
18,CC(C)(C)c1ccc(C(OC(CN)c2ccccc2)c2ccccc2)cc1 (stereo not drawn),8.4 µM
19,CCCCCCCCN1C2CCC1CC(OC1c3ccccc3CCc3ccccc31)C2 (stereo not drawn),4.9 µM

row,SMILES,EC50
1,OC1(c2ccc(Cl)cc2)CCN(CCOC(c2ccccc2)c2ccc(F)cc2)CC1 (stereo not drawn),4.6 µM
2,COc1ccc(CC2Cc3ccccc3C2N)cc1 (stereo not drawn),> 100 µM
3,CN1CCN(C2Cc3ccccc3Sc3ccc(Cl)cc32)CC1 (stereo not drawn) [CLOROTEPINE],12.1 µM
4,COc1ccc(CC2Cc3ccccc3C2N)c(OC)c1 (stereo not drawn),> 100 µM
5,Clc1ccc(CC2Cc3ccccc3C2N2CCCCC2)c(Cl)c1 (stereo not drawn),2.6 µM
6,CN1CCN(C2c3ccccc3CC2Cc2ccc(Cl)cc2Cl)CC1 (stereo not drawn),12.1 µM
7,Cc1ccc(CC2Cc3ccccc3C2N)c(C)c1 (stereo not drawn),13.7 µM
8,COc1ccccc1CC1Cc2ccccc2C1N (stereo not drawn),42.7 µM
9,OC1(c2ccc(Cl)cc2)CCN(CCCN(Cc2ccccc2)c2ccc(Cl)cc2)CC1,5 µM
10,OC1(c2ccc(Cl)cc2)CCN(CCCN2Cc3ccccc3CCc3ccccc32)CC1,4.7 µM
11,OC1(c2ccc(Cl)cc2)CCCN(CCCN2Cc3ccccc3CCc3ccccc32)C1 (stereo not drawn),3.9 µM
12,NCC(OC(c1ccccc1)c1ccc(Cl)cc1Cl)c1ccccc1 (stereo not drawn),10.2 µM
13,Clc1ccc(C2=CCN(C3c4ccccc4CC3Cc3ccc(Cl)cc3Cl)CC2)cc1 (stereo not drawn),> 100 µM
14,Clc1ccc(CC2Cc3ccccc3C2NCc2ccccc2)c(Cl)c1 (stereo not drawn),> 100 µM
15,CC(Cc1ccccc1)NCCC1c2ccccc2-c2ccccc21 (stereo not drawn),10.9 µM
16,NC1c2ccccc2CCC1Cc1ccc(Cl)cc1Cl (stereo not drawn),12.6 µM
17,CC(=O)Nc1ccc(CC2Cc3ccccc3C2N)cc1 (stereo not drawn),> 100 µM
18,NC1c2ccccc2CC1Cc1ccccc1 (stereo not drawn),> 100 µM

# Tested on: Human betaherpesvirus 5
# Experiment: Activity at HCMV US28 receptor assessed as receptor-mediated inositol phosphate response at 10 uM
# Method in brief: as §1
row,SMILES,Activity
1,CN1CCN(CCCN2Cc3ccccc3CCc3ccccc32)CC1,3%
2,CCCN1C2CCC1CC(OC1c3ccccc3C=Cc3ccccc31)C2 (stereo not drawn),0%
3,O=C(CCN1CCN(CCO)CC1)N1Cc2ccccc2CCc2ccccc21,0%
4,CN1CCN(CCC(=O)N2Cc3ccccc3CCc3ccccc32)CC1,0%
5,N=C(N)NCCN1C2CCC1CC(OC1c3ccccc3CCc3ccccc31)C2 (stereo not drawn),0%
6,CCN1CCN(C2=Nc3cc(Cl)ccc3Nc3ccccc32)CC1,16%
7,CC(Cc1ccccc1)NCC=C1c2ccccc2-c2ccccc21 (stereo not drawn),42%
8,CN1CCN(C2=Nc3ccccc3Sc3ccc(Cl)cc32)CC1,0%
9,CC(Cc1cccc(C(F)(F)F)c1)NCC=C(c1ccc(F)cc1)c1ccc(F)cc1 (stereo not drawn),38%
10,CCc1ccccc1C1(OCCN(C)Cc2cccc(C)c2)CCCCC1C (stereo not drawn),10%
11,CCN1CCN(C2=Nc3cc(Cl)ccc3Oc3ccccc32)CC1,0%
12,NC(CCc1ccccc1)c1ccc(Cl)c(Cl)c1 (stereo not drawn),34%
13,CN1[C@@H]2CC[C@H]1C[C@@H](OC1c3ccccc3CCc3ccccc31)C2,0%
14,Clc1cccc(/C=C(\c2ccccc2)N2CCN(CCCCc3ccccc3)CC2)c1,18%
15,OCCCCN1CCN(/C(=C/c2cccc(Cl)c2)c2ccccc2)CC1,0%
16,CCN1C2CCC1CC(OC1c3ccccc3CCc3ccccc31)C2 (stereo not drawn),0%
17,CN1CCN(C2=Nc3ccccc3Oc3ccc(Cl)cc32)CC1,0%
18,CC(Cc1cccc(C(F)(F)F)c1)NCCc1c2ccccc2nc2ccccc12 (stereo not drawn),34%
19,CC(C)N1C2CCC1CC(OC1c3ccccc3C=Cc3ccccc31)C2 (stereo not drawn),3%
20,CN1CCN(C2=Nc3cc(Cl)ccc3Nc3ccccc32)CC1,11%
21,CN1CCN(/C(=C/c2cccc(Cl)c2)c2ccccc2)CC1,20%
22,NC1c2ccccc2CCCC1Cc1ccc(Cl)cc1Cl (stereo not drawn),26%
23,N/C(CCN1C2CCC1CC(OC1c3ccccc3CCc3ccccc31)C2)=N\O (stereo not drawn),0%
24,CC(Cc1ccccc1)NCC=C1c2ccccc2CCc2ccccc21 (stereo not drawn),39%
25,CC(Cc1ccc(Cl)cc1)NCCC1=C2C=CC=CC2Sc2ccccc21 (stereo not drawn),21%
26,CCCCN1CCN(C2=Nc3cc(Cl)ccc3Nc3ccccc32)CC1,19%
27,CN1CCN(C2=Nc3cc(Cl)ccc3Sc3ccccc32)CC1,0%
28,CN1CCN(C2=Nc3cc(Cl)ccc3Oc3ccccc32)CC1,22%

# Tested on: Human betaherpesvirus 5
# Experiment: Displacement of [125I]CCL5 from HCMV US28 receptor at 10 uM
# Method in brief: (§2)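 Allosteric inhibition of chemokine binding to US28 was measured by ¹²⁵I-CCL5 radioligand binding. IC50 values (mean and interval) came from competition curves. Single-point data give percent inhibition of CCL5 binding at 10 µM compound. All runs were in triplicate and repeated at least three times.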
row,SMILES,Activity
1,CCCN1C2CCC1CC(OC1c3ccccc3C=Cc3ccccc31)C2 (stereo not drawn),18%
2,N=C(N)NCCN1C2CCC1CC(OC1c3ccccc3CCc3ccccc31)C2 (stereo not drawn),34%
3,CN1CCN(C2=Nc3ccccc3Sc3ccc(Cl)cc32)CC1,28%
4,CC(Cc1cccc(C(F)(F)F)c1)NCC=C(c1ccc(F)cc1)c1ccc(F)cc1 (stereo not drawn),39%
5,CCN1CCN(C2=Nc3cc(Cl)ccc3Oc3ccccc32)CC1,38%
6,NC(CCc1ccccc1)c1ccc(Cl)c(Cl)c1 (stereo not drawn),5%
7,CN1[C@@H]2CC[C@H]1C[C@@H](OC1c3ccccc3CCc3ccccc31)C2,15%
8,Clc1cccc(/C=C(\c2ccccc2)N2CCN(CCCCc3ccccc3)CC2)c1,47%
9,OCCCCN1CCN(/C(=C/c2cccc(Cl)c2)c2ccccc2)CC1,13%
10,CCN1C2CCC1CC(OC1c3ccccc3CCc3ccccc31)C2 (stereo not drawn),7%
11,CN1CCN(C2=Nc3ccccc3Oc3ccc(Cl)cc32)CC1,13%
12,CC(C)N1C2CCC1CC(OC1c3ccccc3C=Cc3ccccc31)C2 (stereo not drawn),13%
13,CN1CCN(C2=Nc3cc(Cl)ccc3Nc3ccccc32)CC1,47%
14,CN1CCN(/C(=C/c2cccc(Cl)c2)c2ccccc2)CC1,13%
15,N/C(CCN1C2CCC1CC(OC1c3ccccc3CCc3ccccc31)C2)=N\O (stereo not drawn),0%
16,CN1CCN(C2=Nc3cc(Cl)ccc3Sc3ccccc32)CC1,47%
17,CN1CCN(C2=Nc3cc(Cl)ccc3Oc3ccccc32)CC1,19%

# Target: not listed separately
# Experiment: Displacement of [125I]CCL5 from HCMV US28 receptor
# Design: species or system Human betaherpesvirus 5
# Method in brief: as §2
row,SMILES,IC50
1,c1ccc(CN2C3CCC2CC(OC2c4ccccc4CCc4ccccc42)C3)cc1 (stereo not drawn),10.5 µM
2,CN1CCN(CCCN2Cc3ccccc3CCc3ccccc32)CC1,4.9 µM
3,O=C(CCN1CCN(CCO)CC1)N1Cc2ccccc2CCc2ccccc21,> 100 µM
4,CN1CCN(CCC(=O)N2Cc3ccccc3CCc3ccccc32)CC1,> 100 µM
5,C=C[C@H]1CN2CC[C@@H]1C[C@H]2C(OC(=O)c1ccc(C)cc1)c1ccnc2ccccc12 (stereo partly drawn),0.3 µM
6,c1ccc(CCN2C3CCC2CC(OC2c4ccccc4CCc4ccccc42)C3)cc1 (stereo not drawn),11.9 µM
7,Clc1ccc(CC2Cc3ccccc3C2N2CCN(c3ccccc3)CC2)c(Cl)c1 (stereo not drawn),> 100 µM
8,CC(Cc1ccccc1)NCCC1c2ccccc2CCc2ccccc21 (stereo not drawn),3.7 µM
9,CCN1CCN(C2=Nc3cc(Cl)ccc3Nc3ccccc32)CC1,3.8 µM
10,NC(CCc1ccc(Cl)c(Cl)c1)c1ccc(Cl)c(Cl)c1 (stereo not drawn),7.5 µM
11,OCCN1CCN(CCCN2Cc3ccccc3CCc3ccccc32)CC1,1.6 µM
12,CC(Cc1ccccc1)NCC=C1c2ccccc2-c2ccccc21 (stereo not drawn),7 µM
13,NC1c2ccccc2CC1Cc1ccc(Cl)cc1Cl (stereo not drawn),9.5 µM
14,OC1(c2ccc(Cl)cc2)CCN(CCCN(Cc2ccccc2)c2ccccc2)CC1,4.1 µM
15,OC1(c2ccc(Cl)cc2)CCN(CCCN(Cc2ccc(Cl)cc2)c2ccccc2)CC1,5.7 µM
16,OC1(c2ccc(Cl)cc2)CCN(CCCC(c2ccc(F)cc2)c2ccc(F)cc2)CC1,3 µM
17,CCc1ccccc1C1(OCCN(C)Cc2cccc(C)c2)CCCCC1C (stereo not drawn),12.9 µM
18,NCC1(c2ccc(Cl)cc2)CCN(CCCN2Cc3ccccc3CCc3ccccc32)CC1,1.6 µM
19,C1=Cc2ccccc2C(OC2CC3CCC(C2)N3C2CCCCC2)c2ccccc21 (stereo not drawn),8.3 µM
20,OC1(c2ccc(Cl)cc2)CCN(C2c3ccccc3CC2Cc2ccc(Cl)cc2Cl)CC1 (stereo not drawn),11 µM
21,N#CC(CCCN1CCC(O)(c2ccc(Cl)cc2)CC1)(c1ccccc1)c1ccccc1 [BERLEX COMPOUND],4.9 µM
22,CCN1CCC[C@H]1CNC(=O)c1c(OC)ccc(I)c1O [IOLOPRIDE],0.3 µM
23,CSc1ccc2c(c1)C(N1CCN(C)CC1)Cc1ccccc1S2 (stereo not drawn) [METITEPINE],0.41 µM
24,COc1ccc(CC2Cc3ccccc3C2N)cc1C (stereo not drawn),59.7 µM
25,OC1(c2ccc(Cl)cc2)CCN(CCOC(c2ccccc2)c2ccccc2)CC1,2.1 µM
26,CSc1ccc2c(c1)C(OCCN1CCC(O)(c3ccc(Cl)cc3)CC1)Cc1ccccc1S2 (stereo not drawn),12.4 µM

row,SMILES,IC50
1,CC(C)(C)c1ccc(C(OC(CN)c2ccccc2)c2ccccc2)cc1 (stereo not drawn),8.2 µM
2,CCCCCCCCN1C2CCC1CC(OC1c3ccccc3CCc3ccccc31)C2 (stereo not drawn),5.6 µM
3,OC1(c2ccc(Cl)cc2)CCN(CCOC(c2ccccc2)c2ccc(F)cc2)CC1 (stereo not drawn),2.3 µM
4,COc1ccc(CC2Cc3ccccc3C2N)cc1 (stereo not drawn),> 100 µM
5,CN1CCN(C2Cc3ccccc3Sc3ccc(Cl)cc32)CC1 (stereo not drawn) [CLOROTEPINE],4.9 µM
6,COc1ccc(CC2Cc3ccccc3C2N)c(OC)c1 (stereo not drawn),> 100 µM
7,Clc1ccc(CC2Cc3ccccc3C2N2CCCCC2)c(Cl)c1 (stereo not drawn),13.4 µM
8,CN1CCN(C2c3ccccc3CC2Cc2ccc(Cl)cc2Cl)CC1 (stereo not drawn),8.1 µM
9,CC(Cc1cccc(C(F)(F)F)c1)NCCc1c2ccccc2nc2ccccc12 (stereo not drawn),5.5 µM
10,Cc1ccc(CC2Cc3ccccc3C2N)c(C)c1 (stereo not drawn),17.7 µM
11,COc1ccccc1CC1Cc2ccccc2C1N (stereo not drawn),37.3 µM
12,OC1(c2ccc(Cl)cc2)CCN(CCCN(Cc2ccccc2)c2ccc(Cl)cc2)CC1,1.8 µM
13,OC1(c2ccc(Cl)cc2)CCN(CCCN2Cc3ccccc3CCc3ccccc32)CC1,0.7 µM
14,OC1(c2ccc(Cl)cc2)CCCN(CCCN2Cc3ccccc3CCc3ccccc32)C1 (stereo not drawn),0.9 µM
15,NC1c2ccccc2CCCC1Cc1ccc(Cl)cc1Cl (stereo not drawn),11.8 µM
16,NCC(OC(c1ccccc1)c1ccc(Cl)cc1Cl)c1ccccc1 (stereo not drawn),9.2 µM
17,Clc1ccc(C2=CCN(C3c4ccccc4CC3Cc3ccc(Cl)cc3Cl)CC2)cc1 (stereo not drawn),> 100 µM
18,CC(Cc1ccccc1)NCC=C1c2ccccc2CCc2ccccc21 (stereo not drawn),4.2 µM
19,Clc1ccc(CC2Cc3ccccc3C2NCc2ccccc2)c(Cl)c1 (stereo not drawn),> 100 µM
20,CC(Cc1ccc(Cl)cc1)NCCC1=C2C=CC=CC2Sc2ccccc21 (stereo not drawn),2.6 µM
21,CCCCN1CCN(C2=Nc3cc(Cl)ccc3Nc3ccccc32)CC1,4.7 µM
22,CC(Cc1ccccc1)NCCC1c2ccccc2-c2ccccc21 (stereo not drawn),5.2 µM
23,NC1c2ccccc2CCC1Cc1ccc(Cl)cc1Cl (stereo not drawn),8.5 µM
24,CC(=O)Nc1ccc(CC2Cc3ccccc3C2N)cc1 (stereo not drawn),> 100 µM
25,NC1c2ccccc2CC1Cc1ccccc1 (stereo not drawn),80.6 µM
